Experimental data as given in ChEMBL document CHEMBL2203123, “Synthesis and biological evaluation of some hydrazone derivatives as new anticandidal and anticancer agents” (Eur J Med Chem, 2012).
In brackets after ≈: the same amount, converted by molar mass.

System: Salmonella typhimurium
Assay: Genotoxicity against Salmonella typhimurium TA98 assessed as fold increase in revertants at 5 mg/ml after 90 mins by Ames MPF test in absence of S9 fraction relative to baseline
Type: toxicity, organism-based
Details: salmonella enterica subsp. enterica serovar typhimurium, 1.5 h
How it was run: (§1)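 Ames MPF fluctuation test, TA98 and TA100: overnight cultures reincubated 90 min, then exposed 90 min at 37 °C to compounds at 0.156-5 mg/mL (in DMSO) with or without 4.5% v/v S9; indicator medium added, 48 wells per sample scored yellow after 48 h, triplicate. Fold over baseline = mean positive wells / (mean of DMSO control + 1 SD).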

SMILES	fold change (FC)
Cn1nnnc1SCC(=O)N/N=C/c1ccccc1F	1.59

System: Candida parapsilosis
Assay: Antifungal activity against Candida parapsilosis NRRL Y-12696 after 24 hrs by microdilution susceptibility assay
Type: functional
Details: Lodderomyces parapsilosis, NRRL Y-12696, 24 h
How it was run: (§2)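 Broth microdilution in Mueller Hinton Broth, compounds from DMSO stocks diluted serially; inocula standardized to 10^6 CFU/mL (McFarland 0.5) from overnight MHB cultures. Plates held 37 °C for 24 h; MIC taken as first well without turbidity, aided by 1% tetrazolium violet added for 3 h at 37 °C. Ketoconazole reference.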

SMILES	MIC [µg/mL]
Cn1nnnc1SCC(=O)N/N=C/c1ccccc1F	1000 (≈ 3400 µM)

System: Salmonella typhimurium
Assay: Genotoxicity against Salmonella typhimurium TA100 assessed as fold increase in revertants at 1.25 mg/ml after 90 mins by Ames MPF test in absence of S9 fraction relative to baseline
Type: toxicity, organism-based
Details: salmonella enterica subsp. enterica serovar typhimurium, 1.5 h
How it was run: as §1

SMILES	fold change (FC)
Cn1nnnc1SCC(=O)N/N=C/c1ccccc1F	0.29

System: Candida albicans
Assay: Antifungal activity against Candida albicans clinical isolate after 24 hrs by microdilution susceptibility assay
Type: functional
Details: not given
How it was run: as §2

SMILES	MIC [µg/mL]
Cn1nnnc1SCC(=O)N/N=C/c1ccccc1F	125 (≈ 425 µM)

System: not listed separately
Assay: Genotoxicity against Salmonella typhimurium TA1535/pSK1002 assessed as induction ratio at 2.5 mg/ml by umuC assay in absence of S9 fraction
Type: toxicity, organism-based
Details: salmonella enterica subsp. enterica serovar typhimurium, Salmonella typhimurium TA1535/pSK1002 without S9 fraction
How it was run: (§3)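 umuC Easy CS: TA1535/pSK1002 grown overnight in ampicillin TG medium at 37 °C, then exposed 2 h at 37 °C to compounds at 5, 2.5, 1.25, 0.63 mg/mL with or without S9. Diluted into fresh medium for 2 h growth (OD600), then β-galactosidase with ONPG 30 min at 28 °C, OD420. Positive controls 2-aminoanthracene (+S9), […] (−S9).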

SMILES	fold induction at 2.5 mg/ml
Cn1nnnc1SCC(=O)N/N=C/c1ccccc1F	0.779

System: Salmonella typhimurium
Assay: Genotoxicity against Salmonella typhimurium TA98 assessed as fold increase in revertants at 1.25 mg/ml after 90 mins by Ames MPF test in presence of S9 fraction relative to baseline
Type: toxicity, organism-based
Details: salmonella enterica subsp. enterica serovar typhimurium, s9, 1.5 h
How it was run: as §1

SMILES	fold change (FC)
Cn1nnnc1SCC(=O)N/N=C/c1ccccc1F	1.28

System: Salmonella typhimurium
Assay: Genotoxicity against Salmonella typhimurium TA100 assessed as fold increase in revertants at 0.625 mg/ml after 90 mins by Ames MPF test in absence of S9 fraction relative to baseline
Type: toxicity, organism-based
Details: salmonella enterica subsp. enterica serovar typhimurium, 1.5 h
How it was run: as §1

SMILES	fold change (FC)
Cn1nnnc1SCC(=O)N/N=C/c1ccccc1F	0.23

System: Cyberlindnera jadinii
Assay: Antifungal activity against Candida utilis NRRL Y-900 after 24 hrs by microdilution susceptibility assay
Type: functional
Details: Williopsis jadinii, NRRL Y-900, 24 h
How it was run: as §2

SMILES	MIC [µg/mL]
Cn1nnnc1SCC(=O)N/N=C/c1ccccc1F	125 (≈ 425 µM)

System: Salmonella typhimurium
Assay: Genotoxicity against Salmonella typhimurium TA98 assessed as fold increase in revertants at 0.625 mg/ml after 90 mins by Ames MPF test in presence of S9 fraction relative to baseline
Type: toxicity, organism-based
Details: salmonella enterica subsp. enterica serovar typhimurium, s9, 1.5 h
How it was run: as §1

SMILES	fold change (FC)
Cn1nnnc1SCC(=O)N/N=C/c1ccccc1F	1

System: Pichia kudriavzevii
Assay: Antifungal activity against Candida krusei NRRL Y-7179 after 24 hrs by microdilution susceptibility assay
Type: functional
Details: NRRL Y-7179, 24 h
How it was run: as §2

SMILES	MIC [µg/mL]
Cn1nnnc1SCC(=O)N/N=C/c1ccccc1F	500 (≈ 1700 µM)

System: A549
Assay: Cytotoxicity against human A549 cells after 24 hrs by XTT assay
Type: functional, cell-based
Details: A549, 24 h
How it was run: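 A549 cells in RPMI 1640 with 10% fetal calf serum, penicillin/streptomycin, 37 °C, 5% CO2; 20,000 cells/well seeded, after 24 h exposed to compounds at 0.00316 µM-10 mM for 24 h. XTT mitochondrial activity read at 480 nm (reference 680 nm) after 3 h; % inhibition per concentration, IC50 by non-linear regression.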

SMILES	IC50 [mM]
Cn1nnnc1SCC(=O)N/N=C/c1ccccc1F	9

System: Salmonella typhimurium
Assay: Genotoxicity against Salmonella typhimurium TA1535/pSK1002 assessed as growth factor ratio at 2.5 mg/ml by umuC assay in absence of S9 fraction
Type: toxicity, organism-based
Details: salmonella enterica subsp. enterica serovar typhimurium
How it was run: as §3

SMILES	Ratio
Cn1nnnc1SCC(=O)N/N=C/c1ccccc1F	1.559

System: Candida albicans
Assay: Antifungal activity against Candida albicans ATCC 10231 after 24 hrs by microdilution susceptibility assay
Type: functional
Details: ATCC 10231, 24 h
How it was run: as §2

SMILES	MIC [µg/mL]
Cn1nnnc1SCC(=O)N/N=C/c1ccccc1F	250 (≈ 849 µM)

System: Salmonella typhimurium
Assay: Genotoxicity against Salmonella typhimurium TA1535/pSK1002 assessed as induction ratio at 0.63 mg/ml by umuC assay in absence of S9 fraction
Type: toxicity, organism-based
Details: salmonella enterica subsp. enterica serovar typhimurium
How it was run: as §3

SMILES	Ratio
Cn1nnnc1SCC(=O)N/N=C/c1ccccc1F	1.312

System: Salmonella typhimurium
Assay: Genotoxicity against Salmonella typhimurium TA98 assessed as fold increase in revertants at 1.25 mg/ml after 90 mins by Ames MPF test in absence of S9 fraction relative to baseline
Type: toxicity, organism-based
Details: salmonella enterica subsp. enterica serovar typhimurium, 1.5 h
How it was run: as §1

SMILES	fold change (FC)
Cn1nnnc1SCC(=O)N/N=C/c1ccccc1F	0.32

System: Salmonella typhimurium
Assay: Genotoxicity against Salmonella typhimurium TA98 assessed as fold increase in revertants at 0.625 mg/ml after 90 mins by Ames MPF test in absence of S9 fraction relative to baseline
Type: toxicity, organism-based
Details: salmonella enterica subsp. enterica serovar typhimurium, 1.5 h
How it was run: as §1

SMILES	fold change (FC)
Cn1nnnc1SCC(=O)N/N=C/c1ccccc1F	0.64

System: Salmonella typhimurium
Assay: Genotoxicity against Salmonella typhimurium TA1535/pSK1002 assessed as growth factor ratio at 0.63 mg/ml by umuC assay in presence of S9 fraction
Type: toxicity, organism-based
Details: salmonella enterica subsp. enterica serovar typhimurium
How it was run: as §3

SMILES	Ratio
Cn1nnnc1SCC(=O)N/N=C/c1ccccc1F	0.935

System: Salmonella typhimurium
Assay: Genotoxicity against Salmonella typhimurium TA98 assessed as fold increase in revertants at 2.5 mg/ml after 90 mins by Ames MPF test in absence of S9 fraction relative to baseline
Type: toxicity, organism-based
Details: salmonella enterica subsp. enterica serovar typhimurium, 1.5 h
How it was run: as §1

SMILES	fold change (FC)
Cn1nnnc1SCC(=O)N/N=C/c1ccccc1F	0.95

System: Salmonella typhimurium
Assay: Genotoxicity against Salmonella typhimurium TA98 assessed as fold increase in revertants at 0.156 mg/ml after 90 mins by Ames MPF test in absence of S9 fraction relative to baseline
Type: toxicity, organism-based
Details: salmonella enterica subsp. enterica serovar typhimurium, 1.5 h
How it was run: as §1

SMILES	fold change (FC)
Cn1nnnc1SCC(=O)N/N=C/c1ccccc1F	0.64

System: Salmonella typhimurium
Assay: Genotoxicity against Salmonella typhimurium TA100 assessed as fold increase in revertants at 0.156 mg/ml after 90 mins by Ames MPF test in absence of S9 fraction relative to baseline
Type: toxicity, organism-based
Details: salmonella enterica subsp. enterica serovar typhimurium, 1.5 h
How it was run: as §1

SMILES	fold change (FC)
Cn1nnnc1SCC(=O)N/N=C/c1ccccc1F	0.23

System: Salmonella typhimurium
Assay: Genotoxicity against Salmonella typhimurium TA98 assessed as fold increase in revertants at 0.3125 mg/ml after 90 mins by Ames MPF test in absence of S9 fraction relative to baseline
Type: toxicity, organism-based
Details: salmonella enterica subsp. enterica serovar typhimurium, 1.5 h
How it was run: as §1

SMILES	fold change (FC)
Cn1nnnc1SCC(=O)N/N=C/c1ccccc1F	1.59

System: Salmonella typhimurium
Assay: Genotoxicity against Salmonella typhimurium TA1535/pSK1002 assessed as growth factor ratio at 2.5 mg/ml by umuC assay in presence of S9 fraction
Type: toxicity, organism-based
Details: salmonella enterica subsp. enterica serovar typhimurium
How it was run: as §3

SMILES	Ratio
Cn1nnnc1SCC(=O)N/N=C/c1ccccc1F	1.699

System: not listed separately
Assay: Genotoxicity against Salmonella typhimurium TA1535/pSK1002 assessed as induction ratio at 1.25 mg/ml by umuC assay in presence of S9 fraction
Type: toxicity, organism-based
Details: salmonella enterica subsp. enterica serovar typhimurium, Salmonella typhimurium TA1535/pSK1002 with S9 fraction
How it was run: as §3

SMILES	fold induction at 1.25 mg/ml
Cn1nnnc1SCC(=O)N/N=C/c1ccccc1F	0.548

System: Salmonella typhimurium
Assay: Genotoxicity against Salmonella typhimurium TA98 assessed as fold increase in revertants at 0.3125 mg/ml after 90 mins by Ames MPF test in presence of S9 fraction relative to baseline
Type: toxicity, organism-based
Details: salmonella enterica subsp. enterica serovar typhimurium, s9, 1.5 h
How it was run: as §1

SMILES	fold change (FC)
Cn1nnnc1SCC(=O)N/N=C/c1ccccc1F	0.71

System: Salmonella typhimurium
Assay: Genotoxicity against Salmonella typhimurium TA100 assessed as fold increase in revertants at 0.3125 mg/ml after 90 mins by Ames MPF test in presence of S9 fraction relative to baseline
Type: toxicity, organism-based
Details: salmonella enterica subsp. enterica serovar typhimurium, s9, 1.5 h
How it was run: as §1

SMILES	fold change (FC)
Cn1nnnc1SCC(=O)N/N=C/c1ccccc1F	0.51

System: Salmonella typhimurium
Assay: Genotoxicity against Salmonella typhimurium TA1535/pSK1002 assessed as growth factor ratio at 0.63 mg/ml by umuC assay in absence of S9 fraction
Type: toxicity, organism-based
Details: salmonella enterica subsp. enterica serovar typhimurium
How it was run: as §3

SMILES	Ratio
Cn1nnnc1SCC(=O)N/N=C/c1ccccc1F	1.045

System: Salmonella typhimurium
Assay: Genotoxicity against Salmonella typhimurium TA100 assessed as fold increase in revertants at 5 mg/ml after 90 mins by Ames MPF test in presence of S9 fraction relative to baseline
Type: toxicity, organism-based
Details: salmonella enterica subsp. enterica serovar typhimurium, s9, 1.5 h
How it was run: as §1

SMILES	fold change (FC)
Cn1nnnc1SCC(=O)N/N=C/c1ccccc1F	0.58

System: Salmonella typhimurium
Assay: Genotoxicity against Salmonella typhimurium TA1535/pSK1002 assessed as growth factor ratio at 5 mg/ml by umuC assay in presence of S9 fraction
Type: toxicity, organism-based
Details: salmonella enterica subsp. enterica serovar typhimurium
How it was run: as §3

SMILES	Ratio
Cn1nnnc1SCC(=O)N/N=C/c1ccccc1F	2.579
